Measured values from ChEMBL document CHEMBL1134680, “Iridals are a novel class of ligands for phorbol ester receptors with modest selectivity for the RasGRP receptor subfamily” (J Med Chem, 2001).

Tests used:
[1] = test system: Panel NCI-60 (60 carcinoma cell lines); assay: Inhibition of cell growth in NCI panel of 60 human carcinoma lines; format: functional
[2] = biological target: Protein kinase C alpha type (Homo sapiens, UniProt P17252); assay: Binding affinity for PKC alpha (C1b domain)
Outline: (§1)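 Competition of [3H]PDBu (3.0 nM) binding to partially purified PKCα or bacterially expressed MBP/RasGRP3 fusion (human RasGRP3, amylose-bead purified). Buffer: 50 mM Tris-Cl pH 7.4, 2 mg/mL γ-globulins, 0.1 mM Ca2+, 0.1 mg/mL phosphatidylserine. Incubation was 5 min at 37 °C for PKCα and 5 min at 18 °C for RasGRP3. Nonspecific binding was set with 30 μM PDBu. Bound and free were separated by PEG precipitation and counted.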

[3] = biological target: T1, Ras guanyl-releasing protein 3 (Homo sapiens, UniProt Q8IV61); assay: Binding affinity for RasGRP, guanine nucleotide exchange factor
T1 sequence (Q8IV61 whole entry): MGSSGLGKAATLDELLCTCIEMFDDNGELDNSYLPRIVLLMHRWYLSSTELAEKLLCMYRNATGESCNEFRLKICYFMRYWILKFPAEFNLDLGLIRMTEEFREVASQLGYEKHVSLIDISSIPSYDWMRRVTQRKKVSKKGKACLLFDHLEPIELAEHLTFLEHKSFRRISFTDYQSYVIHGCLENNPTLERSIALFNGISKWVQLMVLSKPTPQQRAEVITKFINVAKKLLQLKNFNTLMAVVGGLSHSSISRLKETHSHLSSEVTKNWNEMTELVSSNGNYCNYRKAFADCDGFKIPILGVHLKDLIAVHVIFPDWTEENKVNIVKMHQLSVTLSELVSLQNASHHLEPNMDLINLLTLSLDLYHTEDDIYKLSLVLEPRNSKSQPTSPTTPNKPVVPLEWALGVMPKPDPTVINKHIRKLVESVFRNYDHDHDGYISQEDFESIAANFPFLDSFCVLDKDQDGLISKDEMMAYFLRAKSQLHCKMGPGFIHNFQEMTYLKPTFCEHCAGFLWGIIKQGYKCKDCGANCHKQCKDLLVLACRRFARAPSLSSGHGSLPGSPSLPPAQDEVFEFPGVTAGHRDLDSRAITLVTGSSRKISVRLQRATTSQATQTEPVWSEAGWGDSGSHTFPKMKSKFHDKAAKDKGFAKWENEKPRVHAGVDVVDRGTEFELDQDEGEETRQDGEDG

[4] = biological target: T1, Ras guanyl-releasing protein 3; assay: Binding affinity for RasGPR3, guanine nucleotide exchange factor; outline: as §1

Row | Ki [2] | Ki [3] | Ki [4] | Structure (SMILES) | Log 1/GI50 [1]
1 |  |  |  | C=C(C)[C@]12C[C@@H](C)[C@@]34O[C@](/C=C/C=CCCCCCCCCC)(O[C@@H]1[C@@H]3[C@@H]1O[C@]1(CO)[C@@H](O)[C@]1(O)C(=O)C(C)=C[C@H]14)O2 | 4.7
2 |  |  |  | CCCCC(=O)O[C@@H]1[C@@H](C)[C@@]2(O)[C@@H](C=C(CO)C[C@]3(O)C(=O)C(C)=C[C@@H]23)[C@@H]2C(C)(C)[C@]12OC(=O)CCC | 4
3 |  |  |  | C=C(C)[C@@]12OC3(c4ccccc4)O[C@@H]1[C@@H]1[C@@H]4O[C@]4(CO)[C@@H](O)[C@]4(O)C(=O)C(C)=C[C@H]4[C@@]1(O3)[C@H](C)[C@H]2OC(=O)/C=C/C=C/c1ccccc1 | 5.8
4 |  |  |  | C=C(C)[C@@]12C[C@@H](COC(=O)c3ccccc3)[C@@]34OC5(O[C@@H]1[C@@H]3[C@@H]1O[C@]1(CO)[C@@H](O)[C@@]1(O)[C@H]4[C@H]([C@H](C)[C@@H]1OC(=O)c1ccccc1)[C@H](C)CCCCCC[C@H]5O)O2 [GNIDIMACRIN] | 4
5 | 75.6 nM | 15.5 nM |  | CC1=CC[C@H](C)C(C)(C)[C@@H]1/C=C/C(C)=C\CC[C@@]1(CO)[C@H](CCCO)/C(=C(/C)C=O)CC[C@]1(C)O | 4.6
6 |  |  |  | CC1=C[C@H]2[C@@]3(O)[C@H](C)[C@@H](O)[C@]4(O)[C@H]([C@@H]3C=C(CO)C[C@]2(O)C1=O)C4(C)C [PHORBOL] | 4.3
7 | 83.6 nM |  | 41.7 nM | C=C(/C=C/C=C(/CCC=C(C)C)COC(C)=O)[C@@H]1CC[C@]2([C@H](CCCO)/C(=C(/C)C=O)CC[C@]2(C)O)[C@@H]1O | 4.4
8 |  |  |  | CC(=O)O[C@@]12C[C@@H](C)[C@@]3(O)[C@@H](C=C(CO)C[C@]4(O)C(=O)C(C)=C[C@@H]34)[C@@H]1C2(C)C [PROSTRATIN] | 3
